UHRF1 binding = UHRF1 methylated DNA binding inhibitors, primary screen, counter-screen for MBD2 inhibitor project, biochemical, TR-FRET, human UHRF1, single concentration | inhibition, % at 4.4 µM | AID 687016, 2013 | E3 ubiquitin-protein ligase UHRF1 (Homo sapiens), Q96T88 | hit rate 0.75% among 370,000 | UHRF1 binding to methylated oligo; in the data active = inhibition above about 21%;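 also: UHRF1 SRA domain binding a hemimethylated CpG hairpin DNA probe; 0% = median of test compound wells and 100% = reference inhibitor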
MBD2 DNA inh = inhibitors of MBD2 binding to methylated DNA, primary screen, biochemical, TR-FRET, DNA-binding domain, human; MBD2 binding to methylated oligonucleotide; inhibition, % at 4.4 µM; Methyl-CpG-binding domain protein 2 (Homo sapiens), Q9UBB5; hit rate 0.31% among 370,000; in the data active = inhibition above about 13%
Target sequence (Q9UBB5 whole entry, looked up, the tested form may be a part): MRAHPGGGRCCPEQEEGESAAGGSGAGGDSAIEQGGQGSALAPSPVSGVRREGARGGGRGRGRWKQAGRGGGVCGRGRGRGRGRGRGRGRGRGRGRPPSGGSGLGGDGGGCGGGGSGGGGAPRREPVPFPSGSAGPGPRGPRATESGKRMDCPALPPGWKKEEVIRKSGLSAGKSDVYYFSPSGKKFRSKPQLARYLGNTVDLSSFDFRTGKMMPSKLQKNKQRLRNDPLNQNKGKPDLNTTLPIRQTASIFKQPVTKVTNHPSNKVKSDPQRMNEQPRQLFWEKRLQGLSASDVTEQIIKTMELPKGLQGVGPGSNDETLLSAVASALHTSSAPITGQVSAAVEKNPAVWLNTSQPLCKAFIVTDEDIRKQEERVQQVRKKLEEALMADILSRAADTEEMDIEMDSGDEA
CSN inh = inhibitors of CSN-mediated cullin deneddylation, primary screen, biochemical, fluorescence polarization, uHTS | hit rate 0.38% among 360,000 | COP9 signalosome complex subunit 5 (Homo sapiens), Q92905 | Purified CSN, SCF-Nedd8-OG deneddylation | inhibition, % at 12.5 µM;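 active = pattern-corrected inhibition above about 35%, with an unprinted fluorescence ratio check between 0.5 and 1.5, limit read from the data, passing the limit was not always enough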;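 also: 0% = enzyme with substrate and 100% = substrate without enzyme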
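Schedule: reaction 90 min, room temperature / Assay system: HEK293T-derived human Csn5 enzyme / Input: Csn5 at 0.24 nM final / Measure: inhibition of Csn5 cleavage, % / Control set: substrate-only high control, full reaction low control / Technique: fluorescence polarization of the substrate / Buffer or medium: Tris/NaCl/DTT buffer, pH 7.5 / Reagent: SCFSkp2-Nedd8OG substrate at 10 nM final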
rCAG RNA binder = binders of r(CAG) RNA repeats, primary screen, biochemical, fluorescence. inhibition, % at 3 µM. hit rate 1.3% among 370,000. r(CAG) RNA repeat, TO-PRO-1 dye displacement fluorescence;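 active = inhibition above the plate cutoff, the mean of all test compounds on that plate plus 3 SD, cut at about 35% in these data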;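 also: 0% = DMSO alone and 100% = 100 µM mitoxantrone as full dye displacement; higher means more dye released from RNA so lower well fluorescence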
LEDGF integ inh = blockers of LEDGF/p75-dependent integrase strand transfer – biochemical, TR-FRET, high throughput, primary screen. AID 743269, 2014. hit rate 0.64% among 370,000. TR-FRET IN-LEDGF/p75 DNA integration, Eu/Cy5. HIV-1 integrase (with human LEDGF/p75). inhibition, % at 3.7 µM;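 active = inhibition above the screen-wide mean plus 3 SD, cut at about 13% in these data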;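 also: signal is the Cy5 over europium emission ratio at 671 and 618 nm; 0% = plate median of compound wells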
ATG4B inhibitor = ATG4B protease inhibitors, primary screen, biochemical, fluorescence, uHTS; Cysteine protease ATG4B (Homo sapiens), Q9Y4P1; ATG4B cleavage of LC3-PLA2, NBD-HPC fluorescence, 1 h; inhibition, % at 8.33 µM; hit rate 0.51% among 340,000; AID 504462, 2011; in the data active = inhibition above about 40%
ATG4B confirm = ATG4B protease inhibitors, retest, confirmation, biochemical, fluorescence, single concentration; hit rate 92% among 320; shares compounds with ATG4B inhibitor; ATG4B protease fluorescent substrate cleavage assay; inhibition, % at 8.33 µM; in the data active = inhibition above about 39%
PLA2 ctr = PLA2 enzyme inhibition, counter-screen for ATG4B inhibitor project, biochemical, single concentration, uHTS hits | shares compounds with ATG4B inhibitor | purified PLA2, NBD-C6-HPC fluorescence, 45 min | inhibition, % at 8.33 µM | hit rate 66% among 1,600; in the data active = inhibition above about 50%
Target sequence (P04054 whole entry, looked up): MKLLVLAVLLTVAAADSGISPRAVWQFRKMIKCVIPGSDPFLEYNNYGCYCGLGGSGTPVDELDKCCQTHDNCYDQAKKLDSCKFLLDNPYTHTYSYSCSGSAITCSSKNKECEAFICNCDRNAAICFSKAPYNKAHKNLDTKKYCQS
rCAG binder conf = small molecules binding CAG repeat RNA – biochemical, fluorescence, confirmation. shares compounds with rCAG RNA binder. r(CAG) RNA repeat, TO-PRO-1 dye displacement fluorescence. inhibition, % at 3 µM. hit rate 70% among 4,300. AID 652065, 2013;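 active = inhibition above a per-plate cutoff, the mean inhibition of sample wells plus 3 SD, cut at about 35% in these data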;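 also: loss of TO-PRO-1 fluorescence as compound displaces dye from 1x1 AA loop RNA; 0% = DMSO only wells and 100% = 100 µM mitoxantrone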
dCAG dye counter = displacement of TO-PRO-1 from CAG DNA duplex, counter-screen for rCAG RNA repeat binder project, biochemical, fluorescence, TO-PRO-1 dye, d(CAG) DNA oligo | shares compounds with rCAG RNA binder | d(CAG) DNA oligo TO-PRO-1 dye displacement | inhibition, % at 3 µM | hit rate 94% among 4,300 | AID 652068, 2013;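 active = inhibition above its plate's cutoff, the mean test-well inhibition plus 3 SD, cut at about 4.8% in these data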;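 also: 0% = DNA dye mix with DMSO and 100% = 100 µM mitoxantrone; hits displace the dye from DNA and so lower well fluorescence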
IN multimer act = HIV-1 IN multimer formation enhancers, counter-screen for LEDGF/p75 integration inhibitor project, biochemical, TR-FRET | hit rate 17% among 2,000 | AID 1053131, 2014 | shares compounds with LEDGF integ inh | TR-FRET HIV-1 integrase multimerization | activation, % at 7.7 µM; in the data active = activation above about 8.9%
TRFRET interf = TR-FRET optical interference artefacts, confirmation, artefact control for LEDGF/p75-dependent integration inhibitor project, biochemical, HIV-1 IN multimerization; shares compounds with LEDGF integ inh; TR-FRET optical interference counterscreen; inhibition, % at 7.7 µM; 2,000 tested, under 10 active; AID 1053135, 2014;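 active = inhibition above the mean over all tested compounds plus 3 SD, which no compound reached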;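 also: 0% = integrase with antibodies and DMSO and 100% = antibodies without integrase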
IN-LEDGF confirm = inhibitors of HIV-1 IN-LEDGF/p75 DNA integration, confirmation, biochemical, TR-FRET. shares compounds with LEDGF integ inh. TR-FRET LEDGF/p75-dependent HIV-1 integration. inhibition, % at 3.7 µM. hit rate 36% among 2,000; in the data active = inhibition above about 14%
Numbers without * were called inactive; . = no result shown. Hits are enriched below; roughly 3.1% of the tested compounds scored in any of these assays.

SMILES | UHRF1 binding | MBD2 DNA inh | CSN inh | rCAG RNA binder | LEDGF integ inh | ATG4B inhibitor | PLA2 ctr | others
O=C(O)c1cccc2c1NC(c1cccc([N+](=O)[O-])c1)C1CC(Sc3ccccc3[N+](=O)[O-])C(Cl)C21 (stereo not drawn) | -3 | -4 | 0 | 76* | 6 | 88* | . | rCAG binder conf=92*;dCAG dye counter=74*
CCOC(=O)CC[C@@H]1CC[C@]2(CCCN(Cc3ccncc3)C2)O1 | 1 | -6 | . | 0 | 2 | . | .
Cc1cc(N2CCNC[C@H]2C)ccc1N1CCN[C@@H](C)C1 | 0 | -2 | . | 3 | 3 | . | .
O=C(N/N=C/c1c(O)n(C2CCCCC2)c(=S)[nH]c1=O)c1ccccc1 | 10 | 0 | 8 | 16 | 2 | 3 | .
N#Cc1ccc(NC(=S)N2Cc3cc(Br)ccc3-n3nncc3C2)cc1 | 1 | -3 | . | 11 | -2 | . | .
Cc1ccc(-c2nn(Cc3ccccc3)cc2C=O)cc1 | 10 | -4 | -2 | 0 | 3 | 48* | 59*
Cc1cc(OCC(=O)NC(Cc2ccc(Cl)cc2)C(=O)O)c2c3c(c(=O)oc2c1)CCCC3 (stereo not drawn) | 0 | -6 | 4 | 63* | 2 | 45* | 72* | rCAG binder conf=66*;dCAG dye counter=27*
Cc1ccc(CN2C3CCCC2CC(NC(=S)NCc2ccccc2)C3)cc1 (stereo not drawn) | 0 | 0 | 0 | 1 | -3 | 43* | 40 | ATG4B confirm=67*
CC[C@@H]1C[C@H]2CC[C@H](O2)[C@H](C)C(=O)O[C@@H](C)C[C@@H]2CC[C@@H](O2)[C@@H](C)C(=O)O[C@H](C)C[C@H]2CC[C@H](O2)[C@H](C)C(=O)O[C@@H](C)C[C@@H]2CC[C@@H](O2)[C@@H](C)C(=O)O1 | -2 | 3 | . | 2 | -1 | . | .
O=c1c2ccccc2nc(/C=C/c2ccccc2)n1-c1ccccc1O | -1 | 6 | -3 | 16 | 1 | 62* | 70*
Cc1cc(N2CCNC[C@H]2C)ccc1N1CCN[C@H](C)C1 | 0 | 2 | . | 5 | 7 | . | .
CC[C@]12CCN(CC3(O)CC3)[C@H](Cc3ccc(O)cc31)C2(C)C | -3 | 2 | . | 3 | 0 | . | .
CCOC(=O)C1=C(C(=O)OCC)C2(c3ccccc3)c3ccccc3C1(C)N2C (stereo not drawn) | -1 | 3 | . | 5 | 4 | . | .
CC(C)c1ccc(-n2c(O)c(/C=N/NC(=O)c3ccccc3O)c(=O)[nH]c2=S)cc1 | 0 | -2 | 5 | 82* | -7 | -1 | . | rCAG binder conf=78*;dCAG dye counter=43*
Cc1ccc(-c2nn(Cc3ccccc3)cc2C=O)cc1C | -2 | -4 | 0 | -4 | 0 | 61* | 78*
Clc1ccccc1CN1CCN(c2ccccc2Cl)CC1 | 3 | 2 | 3 | -7 | -1 | 46* | 47 | ATG4B confirm=70*
c1ccc(CCN2CCC3CCNC3C2)cc1 (stereo not drawn) | 1 | 3 | . | 1 | 7 | . | .
CN(C)[C@@H]1C(=O)C(C(N)=O)=C(O)[C@@]2(O)C(=O)C3=C(O)c4c(O)ccc(Cl)c4[C@@](C)(O)C3C[C@@H]12 (stereo partly drawn) | 10 | -3 | 44 | 33 | 28* | 80* | 13 | ATG4B confirm=47*;IN multimer act=14*;TRFRET interf=-69;IN-LEDGF confirm=28*
Cc1cc(O)c2c(c1)C(=O)[C@@]13C(=C2O)C(=O)[C@H]2C(O)[C@@H]1[C@H]1C(O)[C@@H]3C(=O)C3=C(O)c4c(O)cc(C)cc4C(=O)[C@@]312 (stereo partly drawn) | 11 | 5 | . | 1 | 8 | . | .
COc1ccc(-c2cc(=Nc3cccc(C(=O)O)c3)c3cc(C)ccc3o2)cc1 | -4 | 2 | 5 | 11 | 7 | 61* | 76*
CCOC(=O)C1=C(C)N(C)C2(C)CC1c1ccccc1O2 (stereo not drawn) | -1 | 2 | -1 | -5 | -1 | 48* | 26

Assay outcomes: PubChem BioAssay, several laboratories
